Experimental data published in ChEMBL document CHEMBL4765357, “Development of small-molecule inhibitors of fatty acyl-AMP and fatty acyl-CoA ligases in Mycobacterium tuberculosis” (Eur J Med Chem, 2020).
Values after ≈ are worked out from the molar mass of the structure shown.

Tests used:
[1] = Inhibition of Mycobacterium tuberculosis PKS13
[2] = molecular target: T1, Medium/long-chain-fatty-acid--CoA/3-oxocholest-4-en-26-oate--CoA ligase (Mycobacterium tuberculosis, UniProt P9WQ51); test: Inhibition of Mycobacterium tuberculosis H37Rv FACL19 Spectra expressed in Escherichia coli BL21(DE3) cells assessed as cleavage of MEsG by spectroscopic analysis; details: read-out: Ki(app)
T1 sequence (P9WQ51 whole entry): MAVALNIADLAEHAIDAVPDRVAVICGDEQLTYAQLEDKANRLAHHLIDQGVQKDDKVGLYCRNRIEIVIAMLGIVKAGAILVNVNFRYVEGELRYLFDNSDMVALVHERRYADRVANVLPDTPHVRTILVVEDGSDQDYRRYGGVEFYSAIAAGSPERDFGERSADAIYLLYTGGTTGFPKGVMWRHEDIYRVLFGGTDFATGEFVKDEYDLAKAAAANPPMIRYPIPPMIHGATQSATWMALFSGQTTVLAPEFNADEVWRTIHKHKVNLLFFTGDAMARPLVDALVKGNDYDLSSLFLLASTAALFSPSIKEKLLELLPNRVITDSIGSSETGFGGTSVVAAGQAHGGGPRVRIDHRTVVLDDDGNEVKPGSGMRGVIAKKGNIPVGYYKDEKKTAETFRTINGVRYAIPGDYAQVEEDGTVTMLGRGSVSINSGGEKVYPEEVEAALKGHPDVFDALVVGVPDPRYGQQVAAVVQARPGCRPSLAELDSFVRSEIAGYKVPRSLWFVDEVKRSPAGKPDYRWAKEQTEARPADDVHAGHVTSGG
Method in brief: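 FACL19 (0.167 μM) with 250 μM dodecanoic acid in a coupled MesG assay with pyrophosphatase and nucleoside phosphorylase. Buffer was 50 mM Tris·HCl pH 8.0 with 2.5 mM ATP, 5 mM MgCl₂, 0.5 mM DTT and 150 mM hydroxylamine. Apparent Ki came from a Morrison tight-binding fit.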

[3] = system: Mycobacterium tuberculosis; test: Antimycobacterial activity against Mycobacterium tuberculosis H37Rv ATCC 27294 assessed as inhibition of bacterial growth under 7H9 medium condition after 7 to 14 days in presence of palmitate by broth microdilution method; type: functional; details: time 7-14 day
Method in brief: (§1)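 Mtb H37Rv ATCC 27294 by broth microdilution in GAST or 7H9 base with 5 g/L BSA fraction V, 0.8 g/L NaCl and 0.05% tyloxapol. Carbon source was 20 mM glycerol/10 mM glucose or 0.05 mM sodium palmitate. Compounds came from DMSO stocks with DMSO-only controls. Inoculum was 10⁴-10⁵ cells; growth was read at 7 and 14 days. MIC is the concentration giving >99% growth inhibition; runs were in triplicate.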

[4] = system: Mycobacterium tuberculosis; test: Antimycobacterial activity against Mycobacterium tuberculosis H37Rv ATCC 27294 assessed as inhibition of bacterial growth under 7H9 medium condition after 7 to 14 days by broth microdilution method; type: functional; details: time 7-14 day; method in brief: as §1
[5] = system: Mycobacterium tuberculosis; test: Antimycobacterial activity against Mycobacterium tuberculosis H37Rv ATCC 27294 assessed as inhibition of bacterial growth under GAST medium condition after 7 to 14 days by broth microdilution method; type: functional; details: time 7-14 day; method in brief: as §1
[6] = molecular target: T2, Long-chain-fatty-acid--AMP ligase FadD28 (Mycobacterium tuberculosis, UniProt P9WQ59); test: Inhibition of Mycobacterium tuberculosis H37Rv FAAL28 Spectra expressed in Escherichia coli BL21(DE3) cells assessed as cleavage of MEsG by spectroscopic analysis; details: read-out: Ki(app)
T2 sequence (P9WQ59 whole entry): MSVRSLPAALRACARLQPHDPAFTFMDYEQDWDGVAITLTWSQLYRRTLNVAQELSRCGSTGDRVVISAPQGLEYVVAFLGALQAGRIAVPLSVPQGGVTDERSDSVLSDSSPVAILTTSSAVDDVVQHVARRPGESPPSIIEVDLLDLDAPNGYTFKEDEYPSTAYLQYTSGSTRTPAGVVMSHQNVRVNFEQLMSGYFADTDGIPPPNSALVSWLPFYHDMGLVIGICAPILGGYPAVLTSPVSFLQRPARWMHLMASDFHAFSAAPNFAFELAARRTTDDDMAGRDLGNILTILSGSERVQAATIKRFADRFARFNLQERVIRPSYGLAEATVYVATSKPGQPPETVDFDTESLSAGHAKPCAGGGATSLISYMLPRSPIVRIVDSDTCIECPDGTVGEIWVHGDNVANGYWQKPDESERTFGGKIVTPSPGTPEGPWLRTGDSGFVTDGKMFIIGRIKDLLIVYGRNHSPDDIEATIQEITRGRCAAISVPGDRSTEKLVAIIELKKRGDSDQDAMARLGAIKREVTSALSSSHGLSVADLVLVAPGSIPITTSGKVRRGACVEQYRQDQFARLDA
Method in brief: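 Coupled continuous assay with pyrophosphatase (0.04 U) and nucleoside phosphorylase (0.1 U), using 0.45 μM FAAL28 and 33 μM tetradecanoic acid. Buffer was 50 mM Tris·HCl pH 8.0 with 2.5 mM ATP, 5 mM MgCl₂, 0.5 mM DTT, 150 mM hydroxylamine and 0.2 mM MesG. Apparent Ki came from a Morrison equation fit.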

[7] = system: Mycobacterium tuberculosis; test: Antimycobacterial activity against Mycobacterium tuberculosis H37Rv after 16 hrs; type: functional
[8] = molecular target: T2, Long-chain-fatty-acid--AMP ligase FadD28; test: Inhibition of Mycobacterium tuberculosis H37Rv His-tagged FAAL28 expressed in Escherichia coli; details: read-out: Ki(app)
Vero = test: Cytotoxicity against African green monkey Vero cells assessed as reduction in cell viability after 72 hrs by MTT assay; type: cell-based; details: Chlorocebus sabaeus
Method in brief: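 Vero cells were seeded at (2.5–5.0) × 10⁴ per well in MEM with 5% FBS and penicillin/streptomycin. Compounds were added from 20 mM DMSO stocks to a final 100 μM. Controls were 0.5% and 50% DMSO, all in triplicate. After 72 h at 37 °C in 5% CO₂, cells got 1 mg/mL MTT for 3 h. Formazan was dissolved in isopropanol and read at 570/650 nm, with viability expressed relative to DMSO control.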

[9] = molecular target: T1, Medium/long-chain-fatty-acid--CoA/3-oxocholest-4-en-26-oate--CoA ligase; test: Inhibition of Mycobacterium tuberculosis H37Rv His-tagged FACL19 expressed in Escherichia coli; details: read-out: Ki(app)
[10] = system: Mycolicibacterium smegmatis; test: Antimycobacterial activity against Mycobacterium smegmatis; type: functional

SMILES | IC50 [1] [µM] | Ki [2] [µM] | MIC [3] [µM] | MIC [4] [µM] | MIC [5] [µM] | Ki [6] [µM] | MIC [7] [µM] | Ki [8] [µM] | IC50 (Vero) [µM] | Ki [9] [µM] | MIC [10] [µM]
Cc1cc2oc(=O)cc(-c3cccc(N)c3)c2c(C)c1-c1ccc(CN2CCOCC2)cc1 | 0.5 | – | – | – | – | – | – | – | – | – | –
CCCCCCCCCCCC(=O)NS(=O)(=O)OC[C@H]1O[C@@H](n2cnc3c(N)ncnc32)[C@H](O)[C@@H]1O | – | 67.4 | 50 | 50 (≈ 26.4 µg/mL) | 0.19 (≈ 0.1 µg/mL) | 6.4 | 100 (≈ 52.9 µg/mL) | 1.5 | 28.7 | 4.9 | –
NCCCCCCCCCCCC(=O)NS(=O)(=O)OC[C@H]1O[C@@H](n2cnc3c(N)ncnc32)[C@H](O)[C@@H]1O | – | 93.3 | 12.5 | 50 (≈ 27.2 µg/mL) | 3.13 (≈ 1.7 µg/mL) | > 100 | – | – | 27.1 | – | –
CCCCCC/C=C/CCCC(=O)NS(=O)(=O)OC[C@H]1O[C@@H](n2cnc3c(N)ncnc32)[C@H](O)[C@@H]1O | – | > 100 | > 100 | > 100 | 100 (≈ 52.7 µg/mL) | > 100 | – | – | 16.8 | – | –
CCCCCCCCCOCC(=O)NS(=O)(=O)OC[C@H]1O[C@@H](n2cnc3c(N)ncnc32)[C@H](O)[C@@H]1O | – | > 100 | 25 | 25 (≈ 13.3 µg/mL) | 0.098 (≈ 0.052 µg/mL) | > 100 | – | – | 8.7 | – | –
Nc1ncnc2c1ncn2[C@@H]1O[C@H](COS(=O)(=O)NC(=O)CCCCCCCCCCO)[C@@H](O)[C@H]1O | – | > 100 | 100 | 100 (≈ 53.1 µg/mL) | 6.25 (≈ 3.32 µg/mL) | 92.7 | – | – | 42.7 | – | –
CCCCCCCCC/C=C/C(=O)NS(=O)(=O)OC[C@H]1O[C@@H](n2cnc3c(N)ncnc32)[C@H](O)[C@@H]1O | – | > 100 | > 100 | > 100 | 100 (≈ 52.7 µg/mL) | > 100 | – | – | 10.4 | – | –
CCCCCCCCCCCCCCCCCC(=O)NS(=O)(=O)OC[C@H]1O[C@@H](n2cnc3c(N)ncnc32)[C@H](O)[C@@H]1O | – | 2.4 | > 100 | 100 (≈ 61.3 µg/mL) | 100 (≈ 61.3 µg/mL) | 0.5 | – | – | 0.1 | – | –
CCCCCCCCCCCCOP(=O)(O)OC[C@H]1O[C@@H](n2cnc3c(N)ncnc32)[C@H](O)[C@@H]1O | – | – | – | – | – | – | – | – | – | – | 20 (≈ 10.3 µg/mL)
CCCC(=O)NS(=O)(=O)OC[C@H]1O[C@@H](n2cnc3c(N)ncnc32)[C@H](O)[C@@H]1O | – | > 100 | > 100 | > 100 | > 100 | > 100 | – | – | 81.4 | – | –
CCCCCCCC(=O)NS(=O)(=O)OC[C@H]1O[C@@H](n2cnc3c(N)ncnc32)[C@H](O)[C@@H]1O | – | > 100 | > 100 | 100 (≈ 47.3 µg/mL) | 12.5 (≈ 5.91 µg/mL) | > 100 | – | – | 6 | – | –
[N-]=[N+]=NCCCCCCCCCCCC(=O)NS(=O)(=O)OC[C@H]1O[C@@H](n2cnc3c(N)ncnc32)[C@H](O)[C@@H]1O | – | > 100 | 25 | 12.5 (≈ 7.12 µg/mL) | 0.19 (≈ 0.108 µg/mL) | 28.5 | – | – | 5.6 | – | –
CCCCCC(=O)NS(=O)(=O)OC[C@H]1O[C@@H](n2cnc3c(N)ncnc32)[C@H](O)[C@@H]1O | – | > 100 | > 100 | > 100 | 100 (≈ 44.4 µg/mL) | > 100 | – | – | 48.6 | – | –
